Paper PMC4122523 (Biomedical chromatography : BMC, 2013)

How the values were obtained:
[1] = Intravenous pharmacokinetic study in rats; assay type: in vivo, male Sprague–Dawley rats; conditions: rat
Method in brief: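 Male Sprague–Dawley rats (n = 6, 260–280 g), fasted overnight, given water after dosing and food from 4 h post-dose. Single 5 mg/kg i.v. dose via jugular-vein cannula. Blood (0.15 mL) drawn via cannula pre-dose and at 2–480 min and 12–42 h. Plasma separated at 10,000 g, 10 min, 4 °C, and stored at −20 °C. Chloroform extraction with aripiprazole internal standard, UPLC/MS/MS, then non-compartmental analysis.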

[2] = tested on: METH-induced dopaminergic neurotoxicity and hyperthermia; conditions: Swiss Webster mice, intraperitoneal; ref Seminerio et al., 2012a; cited from earlier work
[3] = tested on: METH-induced memory impairment; conditions: mouse; ref Seminerio et al., 2012a; cited from earlier work
[4] = tested on: cocaine-induced convulsions; conditions: mice, toxic dose of cocaine; ref Seminerio et al., 2012b; cited from earlier work
[5] = Stability of AZ66 in rat plasma at various storage conditions; assay type: in vitro ADME
Method in brief: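 Rat plasma QC samples at 10, 400 and 3000 ng/mL, six replicates each. Conditions: three freeze–thaw cycles at −20 °C; −20 °C for 30 days; room temperature for 12 h; processed extracts held in the autosampler at 25 °C for 24 h. Analysed by chloroform liquid–liquid extraction and UPLC/MS/MS with aripiprazole internal standard. Compared against freshly prepared standards; bias = 100×(measured−actual)/actual.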

[6] = Stability of stock solutions; assay type: physicochemical; conditions: 12 h at room temperature and a week at −20 °C
Method in brief: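 Stock solutions: analyte 1.0 mg/mL in water, aripiprazole internal standard 1 mg/mL in methanol. Held 12 h at room temperature, and tested daily over 1 week during storage at −20 °C. Compared against freshly prepared standards by UPLC/MS/MS.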

[7] = ref Seminerio et al., 2012b, cited from earlier work
[8] = tested on: both subtypes of sigma receptors; conditions: radioligand binding; ref Seminerio et al., 2012b; cited from earlier work
[9] = tested on: neurotoxic and stimulant effects of METH; conditions: mouse; ref Kaushal et al., 2011, 2012; cited from earlier work
[10] = male, Sprague-Dawley, plasma, iv, 5 mg/kg
[11] = processed plasma samples, auto-sampler 24 h (25 °C), spiked 10 ng/mL
[12] = processed plasma samples, auto-sampler 24 h (25 °C), spiked 400 ng/mL
[13] = rat plasma, long-term 30 days (−20 °C), spiked 10 ng/mL
[14] = rat plasma, long-term 30 days (−20 °C), spiked 400 ng/mL
[15] = rat plasma, long-term 30 days (−20 °C), spiked 3000 ng/mL
[16] = rat plasma, short-term 12 h (25 °C), spiked 10 ng/mL
[17] = rat plasma, short-term 12 h (25 °C), spiked 400 ng/mL
[18] = rat plasma, short-term 12 h (25 °C), spiked 3000 ng/mL
[19] = rat plasma, three freeze–thaw cycles (−20 °C), spiked 400 ng/mL
[20] = rat plasma, three freeze–thaw cycles (−20 °C), spiked 3000 ng/mL

CC(CCCn1c(=O)sc2cc(F)ccc21)N1CCN(C2CCCCC2)CC1 (stereo not shown) [AZ66, 3-[4-(4-cyclohexylpiperazin-1-yl)pentyl]-6-fluorobenzo[d] thiazole-2(3H)-one]
Cmax [1, 10]: 1200 ± 200 ng/mL | MRT [1, 10]: 7.6 ± 0.7 h | Vd [1, 10]: 30.1 ± 3.6 L/kg | clearance [1, 10]: 43.3 mL/min/kg | half-life [1, 10]: 7.9 ± 0.3 h | CL (total clearance) ([1]; i.v. 5 mg/kg, n=6, mean ± SD): 43.3 ± 6.7 mL/min/kg | effect on METH-induced dopaminergic neurotoxicity [2]: attenuate | effect on METH-induced hyperthermia [2]: attenuate | effect on memory impairment caused by repeated intake of METH [3]: attenuated the memory impairment | attenuation of cocaine-induced convulsions [4]: significantly attenuate convulsions | Stability in reconstituted samples in the auto-sampler ([5]; 25 °C for 24 h): stable | Bias [5, 11]: 1.7% | Measured concentration [5, 11]: 10.1 ± 0.2 ng/mL | Bias [5, 12]: 0.8% | Measured concentration [5, 12]: 403.2 ± 18.6 ng/mL | Measured concentration ([5]; processed plasma samples, auto-sampler 24 h (25 °C), spiked 3000 ng/mL): 3222 ± 79.4 ng/mL | Bias [5, 13]: 0.3% | Measured concentration [5, 13]: 10.2 ± 0.4 ng/mL | Bias [5, 14]: −0.4% | Measured concentration [5, 14]: 402.4 ± 7.1 ng/mL | Bias [5, 15]: −0.6% | Measured concentration [5, 15]: 3028 ± 55.0 ng/mL | Bias [5, 16]: 1.3% | Measured concentration [5, 16]: 10.2 ± 0.2 ng/mL | Bias [5, 17]: −0.5% | Measured concentration [5, 17]: 401.4 ± 3.5 ng/mL | Bias [5, 18]: 1.0% | Measured concentration [5, 18]: 3015 ± 30.6 ng/mL | Measured concentration ([5]; rat plasma, three freeze–thaw cycles (−20 °C), spiked 10 ng/mL): 10.2 ± 0.7 ng/mL | Bias [5, 19]: −0.6% | Measured concentration [5, 19]: 396.1 ± 12.7 ng/mL | Bias [5, 20]: 0.2% | Measured concentration [5, 20]: 2990 ± 42.9 ng/mL | Short-term stability in rat plasma ([5]; room temperature for 12 h (25 °C)): stable | Freeze–thaw stability in rat plasma ([5]; three freeze–thaw cycles, 10, 400 and 3000 ng/mL): stable | Long-term stability in rat plasma ([5]; −20 °C for 30 days): stable | Stability of stock solutions [6]: stable | in vitro half-life compared with CM156 ([7]; in vitro): appreciably longer half-life | affinity for both subtypes of sigma receptors [8]: high nanomolar affinity | selectivity over a wide battery of CNS targets [8]: highly selective

c1ccc(CCN2CCCCC2)cc1 [AC927]
effect on neurotoxic effects of METH [9]: attenuated | effect on stimulant effects of METH [9]: attenuated

S=c1sc2ccccc2n1CCCCN1CCN(C2CCCCC2)CC1 [CM156, 3-[4-(4-cyclohexylpiperazin-1-yl)butyl]benzo[d]thiazole-2(3H)-thione]
effect on neurotoxic effects of METH [9]: attenuated | effect on stimulant effects of METH [9]: attenuated | in vitro half-life ([7]; rat liver microsomes): 4.62 min

O=C1CCc2ccc(OCCCCN3CCN(c4cccc(Cl)c4Cl)CC3)cc2N1 [IS, aripiprazole, reference compound]
Stability of stock solutions [6]: stable
